Experimental data taken from ChEMBL document CHEMBL5058577, “EUbOPEN Chemogenomics Library 2 (Multiplex)” (2022).

System: Fibroblast
Assay: Multiplex assay against human fibroblast
Assay type: toxicity, cell-based
How it was run: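 Values for tubulin, mitochondrial-mass and membrane-permeability phenotypes are per cents of cells with healthy nuclei. These cells were identified by CellPathfinder machine-learning gating of live cells that had been stained at seeding with Hoechst33342, BioTracker Green Microtubule Cytoskeleton Dye, MitoTracker Red and Annexin V Alexa Fluor 680 and imaged on a CQ1 microscope at 37°C and 5% CO2 after compound addition. The gating first set Hoechst high-intensity objects apart from normal cells, then split normal cells into healthy, pyknosed or fragmented nuclei, and pyknosed cells into mitotic or apoptotic.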

[1] = 12 h, 1 µM, compound concentration 1 uM, replicate 1
[2] = 12 h, 1 µM, compound concentration 1 uM, replicate 2
[3] = 12 h, 10 µM, compound concentration 10 uM, replicate 1
[4] = 12 h, 10 µM, compound concentration 10 uM, replicate 2
[5] = 24 h, 1 µM, compound concentration 1 uM, replicate 1
[6] = 24 h, 1 µM, compound concentration 1 uM, replicate 2
[7] = 24 h, 10 µM, compound concentration 10 uM, replicate 1
[8] = 24 h, 10 µM, compound concentration 10 uM, replicate 2
[9] = 48 h, 1 µM, compound concentration 1 uM, replicate 1
[10] = 48 h, 1 µM, compound concentration 1 uM, replicate 2
[11] = 48 h, 10 µM, compound concentration 10 uM, replicate 1
[12] = 48 h, 10 µM, compound concentration 10 uM, replicate 2

CC(C)COc1ccc(CNC(=O)N(Cc2ccc(F)cc2)C2CCN(C)CC2)cc1 [PIMAVANSERIN]
Population Apoptotic (%) [1]: 65%
Population Fragmented Nuclei (%) [1]: 24%
Population Healthy Nuclei (%) [1]: 62%
Population Hoechst High Intensity Objects (%) [1]: 0%
Population Membrane Permeable-Phenotype (%) [1]: 0%
Population Mitochondria Different-Phenotype (%) [1]: 12%
Population Mitotic Cells (%) [1]: 34%
Population Normal (%) [1]: 100%
Population Pyknosed Nuclei (%) [1]: 12%
Population Tubulin-Different-Phenotype (%) [1]: 35%
Total Cell Count [1]: 179
Population Apoptotic (%) [2]: 61%
Population Fragmented Nuclei (%) [2]: 40%
Population Healthy Nuclei (%) [2]: 42%
Population Hoechst High Intensity Objects (%) [2]: 1%
Population Membrane Permeable-Phenotype (%) [2]: 7%
Population Mitochondria Different-Phenotype (%) [2]: 4%
Population Mitotic Cells (%) [2]: 38%
Population Normal (%) [2]: 98%
Population Pyknosed Nuclei (%) [2]: 16%
Population Tubulin-Different-Phenotype (%) [2]: 82%
Total Cell Count [2]: 160
Population Apoptotic (%) [3]: 56%
Population Fragmented Nuclei (%) [3]: 18%
Population Healthy Nuclei (%) [3]: 65%
Population Hoechst High Intensity Objects (%) [3]: 1%
Population Membrane Permeable-Phenotype (%) [3]: 0%
Population Mitochondria Different-Phenotype (%) [3]: 42%
Population Mitotic Cells (%) [3]: 43%
Population Normal (%) [3]: 98%
Population Pyknosed Nuclei (%) [3]: 16%
Population Tubulin-Different-Phenotype (%) [3]: 93%
Total Cell Count [3]: 185
Population Apoptotic (%) [4]: 51%
Population Fragmented Nuclei (%) [4]: 31%
Population Healthy Nuclei (%) [4]: 42%
Population Hoechst High Intensity Objects (%) [4]: 4%
Population Membrane Permeable-Phenotype (%) [4]: 2%
Population Mitochondria Different-Phenotype (%) [4]: 32%
Population Mitotic Cells (%) [4]: 48%
Population Normal (%) [4]: 95%
Population Pyknosed Nuclei (%) [4]: 26%
Population Tubulin-Different-Phenotype (%) [4]: 81%
Population Apoptotic (%) [5]: 60%
Population Fragmented Nuclei (%) [5]: 21%
Population Healthy Nuclei (%) [5]: 65%
Population Hoechst High Intensity Objects (%) [5]: 2%
Population Membrane Permeable-Phenotype (%) [5]: 1%
Population Mitochondria Different-Phenotype (%) [5]: 5%
Population Mitotic Cells (%) [5]: 39%
Population Normal (%) [5]: 97%
Population Pyknosed Nuclei (%) [5]: 12%
Population Tubulin-Different-Phenotype (%) [5]: 47%
Total Cell Count [5]: 186
Population Apoptotic (%) [6]: 52%
Population Fragmented Nuclei (%) [6]: 39%
Population Healthy Nuclei (%) [6]: 46%
Population Membrane Permeable-Phenotype (%) [6]: 4%
Population Mitochondria Different-Phenotype (%) [6]: 9%
Population Mitotic Cells (%) [6]: 47%
Population Pyknosed Nuclei (%) [6]: 13%
Population Tubulin-Different-Phenotype (%) [6]: 76%
Total Cell Count [6]: 157
Population Apoptotic (%) [7]: 83%
Population Fragmented Nuclei (%) [7]: 13%
Population Healthy Nuclei (%) [7]: 67%
Population Hoechst High Intensity Objects (%) [7]: 4%
Population Membrane Permeable-Phenotype (%) [7]: 0%
Population Mitochondria Different-Phenotype (%) [7]: 41%
Population Mitotic Cells (%) [7]: 16%
Population Normal (%) [7]: 95%
Population Pyknosed Nuclei (%) [7]: 18%
Population Tubulin-Different-Phenotype (%) [7]: 92%
Total Cell Count [7]: 170
Population Apoptotic (%) [8]: 69%
Population Fragmented Nuclei (%) [8]: 27%
Population Healthy Nuclei (%) [8]: 50%
Population Hoechst High Intensity Objects (%) [8]: 8%
Population Membrane Permeable-Phenotype (%) [8]: 3%
Population Mitochondria Different-Phenotype (%) [8]: 38%
Population Mitotic Cells (%) [8]: 30%
Population Normal (%) [8]: 91%
Population Pyknosed Nuclei (%) [8]: 21%
Population Tubulin-Different-Phenotype (%) [8]: 96%
Total Cell Count [8]: 167
Population Apoptotic (%) [9]: 88%
Population Fragmented Nuclei (%) [9]: 27%
Population Healthy Nuclei (%) [9]: 62%
Population Hoechst High Intensity Objects (%) [9]: 3%
Population Membrane Permeable-Phenotype (%) [9]: 1%
Population Mitochondria Different-Phenotype (%) [9]: 3%
Population Mitotic Cells (%) [9]: 11%
Population Normal (%) [9]: 96%
Population Pyknosed Nuclei (%) [9]: 9%
Population Tubulin-Different-Phenotype (%) [9]: 45%
Total Cell Count [9]: 204
Population Apoptotic (%) [10]: 52%
Population Fragmented Nuclei (%) [10]: 44%
Population Healthy Nuclei (%) [10]: 44%
Population Hoechst High Intensity Objects (%) [10]: 5%
Population Membrane Permeable-Phenotype (%) [10]: 4%
Population Mitochondria Different-Phenotype (%) [10]: 12%
Population Mitotic Cells (%) [10]: 47%
Population Normal (%) [10]: 94%
Population Pyknosed Nuclei (%) [10]: 10%
Population Tubulin-Different-Phenotype (%) [10]: 64%
Total Cell Count [10]: 167
Population Apoptotic (%) [11]: 92%
Population Fragmented Nuclei (%) [11]: 15%
Population Healthy Nuclei (%) [11]: 67%
Population Hoechst High Intensity Objects (%) [11]: 12%
Population Membrane Permeable-Phenotype (%) [11]: 0%
Population Mitochondria Different-Phenotype (%) [11]: 44%
Population Mitotic Cells (%) [11]: 8%
Population Normal (%) [11]: 87%
Population Pyknosed Nuclei (%) [11]: 17%
Population Tubulin-Different-Phenotype (%) [11]: 91%
Total Cell Count [11]: 163
Population Apoptotic (%) [12]: 75%
Population Fragmented Nuclei (%) [12]: 30%
Population Healthy Nuclei (%) [12]: 53%
Population Hoechst High Intensity Objects (%) [12]: 6%
Population Membrane Permeable-Phenotype (%) [12]: 3%
Population Mitochondria Different-Phenotype (%) [12]: 41%
Population Mitotic Cells (%) [12]: 25%
Population Normal (%) [12]: 93%
Population Pyknosed Nuclei (%) [12]: 16%
Population Tubulin-Different-Phenotype (%) [12]: 92%
Total Cell Count [12]: 159
